Converted amounts (≈) assume the structure as drawn.
system: Lacticaseibacillus rhamnosus; assay: Antimicrobial activity against Lactobacillus casei ATCC 7469 assessed as growth inhibition; assay type: functional; conditions: not given

Row | SMILES | GI50
1 | CN(CC1=Nc2c(N)nc(N)nc2NC1)c1ccc(C(=O)N[C@@H](CCC(=O)O)C(=O)O)cc1 | 0.02 nM
2 | CN(CC1=Nc2c(N)nc(N)nc2N(C)C1)c1ccc(C(=O)N[C@@H](CCC(=O)O)C(=O)O)cc1 | 0.1 nM
3 | CCN1CC(CN(C)c2ccc(C(=O)N[C@@H](CCC(=O)O)C(=O)O)cc2)=Nc2c(N)nc(N)nc21 | 0.35 nM
4 | CCCCN1CC(CN(C)c2ccc(C(=O)N[C@@H](CCC(=O)O)C(=O)O)cc2)=Nc2c(N)nc(N)nc21 | 1.2 nM
5 | CCCCCCN1CC(CN(C)c2ccc(C(=O)N[C@@H](CCC(=O)O)C(=O)O)cc2)=Nc2c(N)nc(N)nc21 | 0.27 nM
6 | CN(CC1=Nc2c(N)nc(N)nc2N(CC2CCCCC2)C1)c1ccc(C(=O)N[C@@H](CCC(=O)O)C(=O)O)cc1 | 3.5 nM
7 | CN(CC1=Nc2c(N)nc(N)nc2N(Cc2ccccc2)C1)c1ccc(C(=O)N[C@@H](CCC(=O)O)C(=O)O)cc1 | 0.35 nM
8 | CN(CC1=Nc2c(N)nc(N)nc2N(Cc2ccc(Cl)c(Cl)c2)C1)c1ccc(C(=O)N[C@@H](CCC(=O)O)C(=O)O)cc1 | 19.4 nM
9 | CN(CC1=Nc2c(N)nc(N)nc2N(Cc2cccc3ccccc23)C1)c1ccc(C(=O)N[C@@H](CCC(=O)O)C(=O)O)cc1 | 0.47 nM
10 | CN(CC1CNc2nc(N)nc(N)c2N1)c1ccc(C(=O)N[C@@H](CCC(=O)O)C(=O)O)cc1 (some centres not stated) | 0.14 nM
11 | CN(CC1CN(C)c2nc(N)nc(N)c2N1)c1ccc(C(=O)N[C@@H](CCC(=O)O)C(=O)O)cc1 (some centres not stated) | 1.4 nM
12 | CN(Cc1cnc2nc(N)nc(N)c2n1)c1ccc(C(=O)N[C@@H](CCC(=O)O)C(=O)O)cc1 [METHOTREXATE] | 0.04 nM

target: Dihydrofolate reductase (Lactobacillus casei, UniProt P00381); assay: Inhibition of MTX-resistant Lactobacillus casei dihydrofolate reductase; design: species or system Lacticaseibacillus casei; conditions: not given
Sequence (P00381 whole entry): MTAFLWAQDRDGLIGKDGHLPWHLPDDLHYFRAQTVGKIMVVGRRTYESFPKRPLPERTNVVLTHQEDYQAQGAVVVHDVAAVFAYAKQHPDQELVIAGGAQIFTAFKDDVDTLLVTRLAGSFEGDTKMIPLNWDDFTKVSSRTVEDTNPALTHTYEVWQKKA

Row | SMILES | IC50
13 | CN(CC1=Nc2c(N)nc(N)nc2NC1)c1ccc(C(=O)N[C@@H](CCC(=O)O)C(=O)O)cc1 | 20 nM
14 | CN(CC1=Nc2c(N)nc(N)nc2N(C)C1)c1ccc(C(=O)N[C@@H](CCC(=O)O)C(=O)O)cc1 | 140 nM
15 | CCN1CC(CN(C)c2ccc(C(=O)N[C@@H](CCC(=O)O)C(=O)O)cc2)=Nc2c(N)nc(N)nc21 | 900 nM
16 | CCCCN1CC(CN(C)c2ccc(C(=O)N[C@@H](CCC(=O)O)C(=O)O)cc2)=Nc2c(N)nc(N)nc21 | 380 nM
17 | CCCCCCN1CC(CN(C)c2ccc(C(=O)N[C@@H](CCC(=O)O)C(=O)O)cc2)=Nc2c(N)nc(N)nc21 | 1800 nM
18 | CN(CC1=Nc2c(N)nc(N)nc2N(CC2CCCCC2)C1)c1ccc(C(=O)N[C@@H](CCC(=O)O)C(=O)O)cc1 | 870 nM
19 | CN(CC1=Nc2c(N)nc(N)nc2N(Cc2ccccc2)C1)c1ccc(C(=O)N[C@@H](CCC(=O)O)C(=O)O)cc1 | 740 nM
20 | CN(CC1=Nc2c(N)nc(N)nc2N(Cc2ccc(Cl)c(Cl)c2)C1)c1ccc(C(=O)N[C@@H](CCC(=O)O)C(=O)O)cc1 | 3600 nM
21 | CN(CC1=Nc2c(N)nc(N)nc2N(Cc2cccc3ccccc23)C1)c1ccc(C(=O)N[C@@H](CCC(=O)O)C(=O)O)cc1 | 4500 nM
22 | CN(CC1CNc2nc(N)nc(N)c2N1)c1ccc(C(=O)N[C@@H](CCC(=O)O)C(=O)O)cc1 (some centres not stated) | 200 nM
23 | CN(CC1CN(C)c2nc(N)nc(N)c2N1)c1ccc(C(=O)N[C@@H](CCC(=O)O)C(=O)O)cc1 (some centres not stated) | 2500 nM

target: T1, Thymidylate synthase (Lactobacillus casei, UniProt P00469); assay: Inhibition of MTX-resistant Lactobacillus casei thymidylate synthetase; design: species or system Lacticaseibacillus casei; conditions: not given
T1 sequence (P00469 whole entry): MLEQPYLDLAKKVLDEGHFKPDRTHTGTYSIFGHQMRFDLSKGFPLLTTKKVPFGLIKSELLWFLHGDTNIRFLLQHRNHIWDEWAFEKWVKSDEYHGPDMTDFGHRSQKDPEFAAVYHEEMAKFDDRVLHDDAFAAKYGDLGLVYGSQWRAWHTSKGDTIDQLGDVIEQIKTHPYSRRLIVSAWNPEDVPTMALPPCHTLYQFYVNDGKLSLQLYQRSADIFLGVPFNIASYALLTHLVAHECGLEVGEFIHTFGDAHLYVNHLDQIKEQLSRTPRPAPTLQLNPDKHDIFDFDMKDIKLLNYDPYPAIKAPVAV

Row | SMILES | IC50
24 | CN(CC1=Nc2c(N)nc(N)nc2NC1)c1ccc(C(=O)N[C@@H](CCC(=O)O)C(=O)O)cc1 | 1000 nM
25 | CN(CC1=Nc2c(N)nc(N)nc2N(C)C1)c1ccc(C(=O)N[C@@H](CCC(=O)O)C(=O)O)cc1 | 4000 nM
26 | CCN1CC(CN(C)c2ccc(C(=O)N[C@@H](CCC(=O)O)C(=O)O)cc2)=Nc2c(N)nc(N)nc21 | 20000 nM
27 | CCCCN1CC(CN(C)c2ccc(C(=O)N[C@@H](CCC(=O)O)C(=O)O)cc2)=Nc2c(N)nc(N)nc21 | 19000 nM
28 | CCCCCCN1CC(CN(C)c2ccc(C(=O)N[C@@H](CCC(=O)O)C(=O)O)cc2)=Nc2c(N)nc(N)nc21 | 43000 nM
29 | CN(CC1=Nc2c(N)nc(N)nc2N(CC2CCCCC2)C1)c1ccc(C(=O)N[C@@H](CCC(=O)O)C(=O)O)cc1 | 17000 nM
30 | CN(CC1=Nc2c(N)nc(N)nc2N(Cc2ccccc2)C1)c1ccc(C(=O)N[C@@H](CCC(=O)O)C(=O)O)cc1 | 8000 nM
31 | CN(CC1=Nc2c(N)nc(N)nc2N(Cc2ccc(Cl)c(Cl)c2)C1)c1ccc(C(=O)N[C@@H](CCC(=O)O)C(=O)O)cc1 | 13000 nM
32 | CN(CC1=Nc2c(N)nc(N)nc2N(Cc2cccc3ccccc23)C1)c1ccc(C(=O)N[C@@H](CCC(=O)O)C(=O)O)cc1 | 16000 nM
33 | CN(CC1CNc2nc(N)nc(N)c2N1)c1ccc(C(=O)N[C@@H](CCC(=O)O)C(=O)O)cc1 (some centres not stated) | 5000 nM
34 | CN(CC1CN(C)c2nc(N)nc(N)c2N1)c1ccc(C(=O)N[C@@H](CCC(=O)O)C(=O)O)cc1 (some centres not stated) | 39000 nM

system: CCRF-CEM; assay: Cytotoxicity against human CCRF-CEM cells; assay type: functional; conditions: read-out: ID50 (the source's name)

Row | SMILES | IC50
35 | CN(CC1=Nc2c(N)nc(N)nc2NC1)c1ccc(C(=O)N[C@@H](CCC(=O)O)C(=O)O)cc1 | 0.021 µg/mL (≈ 0.046 µM)
36 | CN(CC1=Nc2c(N)nc(N)nc2N(C)C1)c1ccc(C(=O)N[C@@H](CCC(=O)O)C(=O)O)cc1 | 0.23 µg/mL (≈ 0.489 µM)
37 | CCN1CC(CN(C)c2ccc(C(=O)N[C@@H](CCC(=O)O)C(=O)O)cc2)=Nc2c(N)nc(N)nc21 | 0.27 µg/mL (≈ 0.557 µM)
38 | CCCCN1CC(CN(C)c2ccc(C(=O)N[C@@H](CCC(=O)O)C(=O)O)cc2)=Nc2c(N)nc(N)nc21 | 0.23 µg/mL (≈ 0.449 µM)
39 | CCCCCCN1CC(CN(C)c2ccc(C(=O)N[C@@H](CCC(=O)O)C(=O)O)cc2)=Nc2c(N)nc(N)nc21 | 0.58 µg/mL (≈ 1.07 µM)
40 | CN(CC1=Nc2c(N)nc(N)nc2N(CC2CCCCC2)C1)c1ccc(C(=O)N[C@@H](CCC(=O)O)C(=O)O)cc1 | 0.14 µg/mL (≈ 0.253 µM)
41 | CN(CC1=Nc2c(N)nc(N)nc2N(Cc2ccccc2)C1)c1ccc(C(=O)N[C@@H](CCC(=O)O)C(=O)O)cc1 | 0.78 µg/mL (≈ 1.43 µM)
42 | CN(CC1=Nc2c(N)nc(N)nc2N(Cc2ccc(Cl)c(Cl)c2)C1)c1ccc(C(=O)N[C@@H](CCC(=O)O)C(=O)O)cc1 | > 1 µg/mL
43 | CN(CC1=Nc2c(N)nc(N)nc2N(Cc2cccc3ccccc23)C1)c1ccc(C(=O)N[C@@H](CCC(=O)O)C(=O)O)cc1 | > 1 µg/mL
44 | CN(CC1CN(C)c2nc(N)nc(N)c2N1)c1ccc(C(=O)N[C@@H](CCC(=O)O)C(=O)O)cc1 (some centres not stated) | 0.14 µg/mL (≈ 0.296 µM)
45 | CN(Cc1cnc2nc(N)nc(N)c2n1)c1ccc(C(=O)N[C@@H](CCC(=O)O)C(=O)O)cc1 [METHOTREXATE] | 0.018 µg/mL (≈ 0.0396 µM)

system: Mus musculus; assay: Toxicity in BDF/1 hybrid mouse xenografted with mouse L1210 cells assessed as optimal nontoxic dose administered q3d on day 1, 4 and 7; assay type: organism-based; conditions: in vivo
Summary of the method: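 Male BDF/1 hybrid mice received 10^5 L-1210 leukemia cells ip. Test agents in 0.1 M phosphate buffer (pH 8) were given ip 24 h after implantation (day 1) and again on days 4 and 7. The optimal nontoxic dose is expressed as mg/kg × 3; where marked, it is the highest nontoxic dose tested.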

Row | SMILES | Activity
46 | CN(CC1=Nc2c(N)nc(N)nc2NC1)c1ccc(C(=O)N[C@@H](CCC(=O)O)C(=O)O)cc1 | 30 mg/kg
47 | CN(CC1=Nc2c(N)nc(N)nc2N(C)C1)c1ccc(C(=O)N[C@@H](CCC(=O)O)C(=O)O)cc1 | 300 mg/kg
48 | CCCCN1CC(CN(C)c2ccc(C(=O)N[C@@H](CCC(=O)O)C(=O)O)cc2)=Nc2c(N)nc(N)nc21 | 100 mg/kg
49 | CN(CC1=Nc2c(N)nc(N)nc2N(CC2CCCCC2)C1)c1ccc(C(=O)N[C@@H](CCC(=O)O)C(=O)O)cc1 | 300 mg/kg
50 | CN(CC1CN(C)c2nc(N)nc(N)c2N1)c1ccc(C(=O)N[C@@H](CCC(=O)O)C(=O)O)cc1 (some centres not stated) | 200 mg/kg
51 | CN(Cc1cnc2nc(N)nc(N)c2n1)c1ccc(C(=O)N[C@@H](CCC(=O)O)C(=O)O)cc1 [METHOTREXATE] | 15 mg/kg

system: L1210; assay: Antitumor activity against mouse L1210 cells allografted in BDF/1 hybrid mouse assessed as increase in life span relative to control; assay type: functional; conditions: not given
Summary of the method: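 Male BDF/1 hybrid mice inoculated ip with 10^5 L-1210 leukemia cells; test agents dissolved in 0.1 M phosphate buffer (pH 8), given ip 24 h after implantation (day 1) and on days 4 and 7. Median survival times of treated (T) and control (C) groups compared; % ILS = 100 × (T/C − 1).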

Row | SMILES | ILS
52 | CN(CC1=Nc2c(N)nc(N)nc2NC1)c1ccc(C(=O)N[C@@H](CCC(=O)O)C(=O)O)cc1 | 9%
53 | CN(CC1=Nc2c(N)nc(N)nc2N(C)C1)c1ccc(C(=O)N[C@@H](CCC(=O)O)C(=O)O)cc1 | 27%
54 | CCN1CC(CN(C)c2ccc(C(=O)N[C@@H](CCC(=O)O)C(=O)O)cc2)=Nc2c(N)nc(N)nc21 | 18%
55 | CCCCN1CC(CN(C)c2ccc(C(=O)N[C@@H](CCC(=O)O)C(=O)O)cc2)=Nc2c(N)nc(N)nc21 | 25%
56 | CCCCCCN1CC(CN(C)c2ccc(C(=O)N[C@@H](CCC(=O)O)C(=O)O)cc2)=Nc2c(N)nc(N)nc21 | 0%
57 | CN(CC1=Nc2c(N)nc(N)nc2N(CC2CCCCC2)C1)c1ccc(C(=O)N[C@@H](CCC(=O)O)C(=O)O)cc1 | 27%
58 | CN(CC1=Nc2c(N)nc(N)nc2N(Cc2ccccc2)C1)c1ccc(C(=O)N[C@@H](CCC(=O)O)C(=O)O)cc1 | 25%
59 | CN(CC1=Nc2c(N)nc(N)nc2N(Cc2ccc(Cl)c(Cl)c2)C1)c1ccc(C(=O)N[C@@H](CCC(=O)O)C(=O)O)cc1 | 36%
60 | CN(CC1=Nc2c(N)nc(N)nc2N(Cc2cccc3ccccc23)C1)c1ccc(C(=O)N[C@@H](CCC(=O)O)C(=O)O)cc1 | 0%
61 | CN(CC1CN(C)c2nc(N)nc(N)c2N1)c1ccc(C(=O)N[C@@H](CCC(=O)O)C(=O)O)cc1 (some centres not stated) | 9%
62 | CN(Cc1cnc2nc(N)nc(N)c2n1)c1ccc(C(=O)N[C@@H](CCC(=O)O)C(=O)O)cc1 [METHOTREXATE] | 70%

system: not listed separately; assay: Toxicity in BDF/1 hybrid mouse xenografted with mouse L1210 cells administered q3d on day 1, 4 and 7; assay type: organism-based; conditions: in vivo
Summary of the method: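 Male BDF/1 hybrid mice carrying ip-inoculated L-1210 cells (10^5) dosed ip on days 1, 4 and 7 (first dose 24 h post-implant) with compound in 0.1 M phosphate buffer, pH 8. Value expressed as optimal nontoxic dose in mg/kg ×3; where the top level tested was nontoxic, the highest nontoxic dose tested is given.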

Row | SMILES | MTD
63 | CCN1CC(CN(C)c2ccc(C(=O)N[C@@H](CCC(=O)O)C(=O)O)cc2)=Nc2c(N)nc(N)nc21 | 400 mg/kg
64 | CCCCCCN1CC(CN(C)c2ccc(C(=O)N[C@@H](CCC(=O)O)C(=O)O)cc2)=Nc2c(N)nc(N)nc21 | 400 mg/kg
65 | CN(CC1=Nc2c(N)nc(N)nc2N(Cc2ccccc2)C1)c1ccc(C(=O)N[C@@H](CCC(=O)O)C(=O)O)cc1 | 400 mg/kg
66 | CN(CC1=Nc2c(N)nc(N)nc2N(Cc2ccc(Cl)c(Cl)c2)C1)c1ccc(C(=O)N[C@@H](CCC(=O)O)C(=O)O)cc1 | 400 mg/kg
67 | CN(CC1=Nc2c(N)nc(N)nc2N(Cc2cccc3ccccc23)C1)c1ccc(C(=O)N[C@@H](CCC(=O)O)C(=O)O)cc1 | 400 mg/kg

From ChEMBL document CHEMBL3271957 (J Med Chem, 1977)
